Activity calls are given as the source filed them. The calls are words filed in the database; no cut-off is given here.
Columns and labels:
[1] = system: MDA-MB-231; experiment: Antiproliferative activity against human MDA-MB-231 cells after 4 days by microplate assay; assay type: functional, cell-based; details: MDA-MB-231, 96 h
How it was run: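 MDA-MB 231 cells grown in McCoy-5a with L-glutamine, gentamycin, NaHCO3 and 5% FCS; 2–3 days growth at 37 °C, 5% CO2 before compound in fresh medium (controls 0.1% DMF); about 4 days exposure; 1% glutaric dialdehyde fixation, 0.02% crystal violet, 70% EtOH elution, OD 578 nm; mean of two experiments with 16–24 replicates.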

[2] = system: MCF7; experiment: Antiproliferative activity against human MCF7 cells after 5 days by microplate assay; assay type: functional, cell-based; details: MCF7, 120 h
How it was run: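 MCF-7 cells grown in EMEM with sodium pyruvate, gentamycin, NaHCO3, phenol red and 10% FCS; seeded in 96-well plates and grown 2–3 days at 37 °C, 5% CO2, then medium with compound (DMF stock; controls 0.1% DMF) for 5 days; glutaric dialdehyde fixation, 0.02% crystal violet stain, ethanol extraction, OD 578 nm; mean of two experiments, 16–24 replicates.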

[3] = system: U373 MG; experiment: Antiproliferative activity against human U373 MG cells at 10 nM; assay type: functional, cell-based; details: U-373MG ATCC
How it was run: (§1)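 U-373 MG glioblastoma cells in EMEM-type medium with 5% FCS under permanent exposure to 10–200 nM; plates fixed with glutaric dialdehyde at various times, stored cold, then crystal violet stained together; absorbance expressed as corrected T/C = (T − C0)/(C − C0) × 100 (%).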

[4] = system: U373 MG; experiment: Antiproliferative activity against human U373 MG cells at 200 nM after 100 hrs; assay type: functional, cell-based; details: U-373MG ATCC
How it was run: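 Confluent (resting) U-373 MG cultures exposed to compound, with DMSO solvent controls, for up to ~150 h; crystal violet staining of fixed cells at various times; effect expressed as cytocidal effect (%) versus time.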

[5] = system: HL-60; experiment: Antiproliferative activity against human HL60 cells after 48 hrs by MTT assay; assay type: functional, cell-based; details: HL-60, 48 h
How it was run: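 HL-60 human leukemia cells kept in log growth in RPMI 1640 with 10% FCS, penicillin G and streptomycin; treated for 48 h; growth read by MTT assay; IC50 = 50% and IC90 = 90% inhibition of cell growth; values given ± SD.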

[6] = system: HL-60; experiment: Induction of apoptosis in human HL60 cells assessed as caspase 3 activation at 100 nM after 24 hrs; assay type: functional, cell-based
How it was run: (§2)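 HL-60 cells (3 million at 5 × 10^5 cells/mL) treated 24 h at 37 °C, 5% CO2; hypotonic Hepes/DTT/EDTA/CHAPS lysates on ice; Ac-DMQD-AMC (1.0 μM final) cleaved 60 min at 30 °C; released AMC separated by RP-HPLC, quantified fluorometrically (ex 355 or 400, em 435 nm) against AMC standards; activity in pmol/min/mg; means of three experiments ± SD.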

[7] = Inhibition of tubulin polymerization at 5 uM by microplate assay
How it was run: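 Tubulin suspended in cold G-PEM buffer with 5% glycerol and depolymerised at 0 °C. It was added to compound that had been diluted 1:10 from DMSO stock into G-PEM in wells prewarmed to 37 °C. Turbidity was read at 355 nm every minute for 28–30 min at 37 °C. Solvent controls held 1% DMSO; colchicine (5 µM) and paclitaxel (2 µM) were run as references.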

[8] = Inhibition of tubulin polymerization at 5 uM by microplate assay
[9] = system: HL-60; experiment: Induction of apoptosis in human HL60 cells assessed as increase in caspase 3 activation at 2.0 uM after 24 hrs; assay type: functional
[10] = system: HL-60; experiment: Induction of apoptosis in human HL60 cells assessed as increase in caspase 3 activation at 1 uM after 24 hrs; assay type: functional, cell-based
[11] = system: HL-60; experiment: Induction of apoptosis in human HL60 cells assessed as increase in caspase 9 activation at 1 uM after 24 hrs; assay type: functional, cell-based
[12] = system: U373 MG; experiment: Antiproliferative activity against human U373 MG cells at 50 nM after 72 hrs; assay type: functional, cell-based; details: U-373MG ATCC; how it was run: as §1
[13] = system: U-87 MG; experiment: Effect on cell morphology in human U87 MG cells assessed as disruption of microtubule network at 50 nM by confocal fluorescence microscopy; assay type: functional, cell-based; details: U-87MG ATCC
How it was run: (§3)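 U-87 MG cells at 75% confluence in chamber slides treated 3 h at 37 °C (EtOH vehicle); fixed in 4% paraformaldehyde, permeabilized with 1% Triton X-100; α-tubulin immunostained (Cy5 secondary), nuclei with SYTOX Green; imaged by confocal laser scanning microscopy.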

[14] = system: HL-60; experiment: Induction of apoptosis in human HL60 cells assessed as increase in caspase 3 activation at 500 nM after 24 hrs; assay type: functional, cell-based; how it was run: as §2
[15] = system: U-87 MG; experiment: Effect on cell morphology in human U87 MG cells assessed as disruption of microtubule network at 10 nM by confocal fluorescence microscopy; assay type: functional, cell-based; details: U-87MG ATCC; how it was run: as §3
[16] = system: MDA-MB-231; experiment: Cell cycle arrest in human MDA-MB-231 cells assessed as decrease in accumulation at G1/G0 phase after 24 hrs by flow cytometry; assay type: functional, cell-based
How it was run: (§4)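 MDA-MB 231 cells at 70–80% confluence in 75 cm2 flasks exposed 24 h (DMF vehicle, 0.1% final); trypsinized, fixed in ice-cold 70% EtOH, DNA extraction buffer, propidium iodide stain ≥30 min at room temperature; 8000–15,000 events analysed by flow cytometry for sub-G1, G1/G0, S and G2/M fractions; representative of two experiments.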

[17] = system: MDA-MB-231; experiment: Cell cycle arrest in human MDA-MB-231 cells assessed as increase in accumulation at G2/M phase after 24 hrs by flow cytometry; assay type: functional, cell-based; how it was run: as §4
[18] = system: U373 MG; experiment: Antiproliferative activity against human U373 MG cells after 72 hrs; assay type: functional, cell-based; details: U-373MG ATCC
How it was run: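 Human U-373 MG glioblastoma cells grown in EMEM with sodium pyruvate, gentamycin, NaHCO3, phenol red and 5% FCS. Exposure was continuous at 10, 50, 100 and 200 nM, with DMF in the controls. Plates were fixed with glutaric dialdehyde at intervals and stained together with crystal violet. Absorbance read at 578 nm; corrected T/C% = (T − C0)/(C − C0) × 100.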

SMILES	IC50 [1] [nM]	IC50 [2] [nM]	also measured
CCCCc1ccc2[nH]c(-c3ccc(OC)cc3)c(/C=N/NC(=O)c3cccnc3)c2c1	35	75	Activity [3]: Active; Activity [4]: Active; IC50 [5]: 50 nM; IC90 [5]: 115 nM; Activity [6]: Active
CCCCc1ccc2[nH]c(-c3ccc(OC)cc3)c(/C=N/NC(=O)c3ccc(OC)cc3)c2c1	61	226	–
COc1cc2c(c(OC)c1OC)-c1ccc(OC)c(=O)cc1[C@@H](NC(C)=O)CC2	–	–	Activity [7]: Active
CCCCc1ccc2[nH]c(-c3ccc(OC)cc3)c(/C=N/NC(=O)c3ccc([N+](=O)[O-])cc3)c2c1	115	312	–
CCCCc1ccc2[nH]c(-c3ccc(OC)cc3)c(/C=N/O)c2c1	40	212	–
CCCCc1ccc2[nH]c(-c3ccc(C(F)(F)F)cc3)c(/C=N/NC(=O)c3ccc(Cl)cc3)c2c1	329	1060	–
CC(=O)O[C@H]1C(=O)[C@@]2(C)[C@H]([C@H](OC(=O)c3ccccc3)[C@]3(O)C[C@H](OC(=O)[C@H](O)[C@@H](NC(=O)c4ccccc4)c4ccccc4)C(C)=C1C3(C)C)[C@]1(OC(C)=O)CO[C@@H]1C[C@@H]2O	–	–	Activity [8]: Active
COc1cc([C@@H]2c3cc4c(cc3[C@@H](O[C@@H]3O[C@@H]5CO[C@@H](C)O[C@H]5[C@H](O)[C@H]3O)[C@H]3COC(=O)[C@H]23)OCO4)cc(OC)c1O [ETOPOSIDE]	–	–	IC50 [5]: 315 nM; Activity [9]: 3.37
CCCCc1ccc2[nH]c(-c3ccc(OC)cc3)c(/C=N/NC(=O)c3cccc(O)c3)c2c1	30	–	–
CCCCc1ccc2[nH]c(-c3ccc(C(F)(F)F)cc3)c(/C=N/NC(=O)c3ccccc3)c2c1	300	460	–
CCCCc1ccc2[nH]c(-c3ccc(C(F)(F)F)cc3)c(/C=N/NC(=O)c3ccncc3)c2c1	94	100	Activity [10]: Active; Activity [11]: Active
CCCCc1ccc2[nH]c(-c3ccc(C(F)(F)F)cc3)c(/C=N/NC(=O)c3ccc([N+](=O)[O-])cc3)c2c1	2040	6340	–
CCCCc1ccc2[nH]c(-c3ccc(C(F)(F)F)cc3)c(/C=N/NC(=O)c3ccccn3)c2c1	260	310	–
CCCCc1ccc2[nH]c(-c3ccc(C(F)(F)F)cc3)c(/C=N/NC(=O)c3ccc(OC)cc3)c2c1	284	618	–
CCCCc1ccc2[nH]c(-c3ccc(OC)cc3)c(/C=N/NC(=O)c3ccc(F)cc3)c2c1	19	84	Activity [12]: Active; Activity [4]: Active; Activity [13]: inactive; IC50 [5]: 91 nM; IC90 [5]: 164 nM; Activity [14]: Active
CCCCc1ccc2[nH]c(-c3ccc(C(F)(F)F)cc3)c(/C=N/NC(=O)c3cccnc3)c2c1	97	260	–
CCCCc1ccc2[nH]c(-c3ccc(OC)cc3)c(/C=N/NC(=O)c3ccccn3)c2c1	34	160	IC50 [5]: 213 nM; IC90 [5]: 333 nM
CCCCc1ccc2[nH]c(-c3ccc(OC)cc3)c(/C=N/NC(=O)c3ccccc3OC)c2c1	21	71	IC50 [5]: 74 nM; IC90 [5]: 142 nM; Activity [14]: Active
CC[C@]1(O)C[C@H]2CN(CCc3c([nH]c4ccccc34)[C@@](C(=O)OC)(c3cc4c(cc3OC)N(C=O)[C@H]3[C@@](O)(C(=O)OC)[C@H](OC(C)=O)[C@]5(CC)C=CCN6CC[C@]43[C@@H]65)C2)C1 [VINCRISTINE]	6	2	Activity [15]: Active
CCCCc1ccc2[nH]c(-c3ccc(CC)cc3)c(/C=N/NC(=O)c3cccnc3)c2c1	53	100	–
CCCCc1ccc2[nH]c(-c3ccc(OC)cc3)c(/C=N/NC(=O)c3ccccc3)c2c1	32	130	Activity [16]: Active; Activity [17]: Active
COc1ccc(-c2[nH]c3ccc(C)cc3c2/C=N/NC(=O)c2ccncc2)cc1	290	200	–
CCCCc1ccc2[nH]c(-c3ccc(CC)cc3)c(/C=N/NC(=O)c3ccncc3)c2c1	80	150	–
CCCCc1ccc2[nH]c(-c3ccc(OC)cc3)c(/C=N/NC(=O)c3cccc(OC)c3)c2c1	55	–	–
CCCCc1ccc2[nH]c(-c3ccc(OC)cc3)c(/C=N/NC(=O)c3ccncc3)c2c1	29	69	–
C=C(C)[C@H]1Cc2c(ccc3c2O[C@@H]2COc4cc(OC)c(OC)cc4[C@@H]2C3=O)O1	–	–	Activity [18]: Active
CCCCc1ccc2[nH]c(-c3ccc(OC)cc3)c(/C=N/NC(=O)c3ccc(Cl)cc3)c2c1	90	220	–
